Source: article PMC2796117 (Bioorganic & medicinal chemistry letters, 2009)

Columns and labels:
[1] = test system: Gli activity (Shh pathway) in Shh-LIGHT2 cell line; assay: Shh-LIGHT2 Gli-luciferase reporter assay; type: cell-based; settings: for Gli repression / activity in Shh-LIGHT2 (in words): Shh-LIGHT2 cell line, concentrations ranging from 3.9 µM to 125 µM where stated
In short: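 Shh-LIGHT2 Gli-reporter cells stimulated with ShhN-conditioned DMEM containing 0.5% (v/v) calf serum, then exposed to test compound over a concentration series (3.9 to 125 µM where stated). Gli activity read by Bright Glo luciferase, and cytotoxicity by Cell Titer Glo. EC50 approximated from concentration curves. % ECmax is inhibition relative to cyclopamine's ECmax, or for cytotoxic compounds relative to the highest effective non-cytotoxic concentration.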

[2] = test system: Shh-LIGHT2 cells; assay: Cytotoxicity by Cell Titer Glo; type: cell-based; settings: for Cytotoxicity: Shh-LIGHT2 cells, cytotoxic above the stated concentration; for cytotoxicity (in words): any concentration
In short: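 Cell Titer Glo luminescence in Shh-LIGHT2 Gli-reporter cells. Values are approximations read from concentration curves. Where compounds are cytotoxic, the Gli % ECmax is taken at the highest effective non-cytotoxic concentration.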

[3] = molecular target: ShhN (Homo sapiens, UniProt Q15465); assay: Surface plasmon resonance; type: binding
Sequence of ShhN (Q15465 24-197 limits assumed, species assumed): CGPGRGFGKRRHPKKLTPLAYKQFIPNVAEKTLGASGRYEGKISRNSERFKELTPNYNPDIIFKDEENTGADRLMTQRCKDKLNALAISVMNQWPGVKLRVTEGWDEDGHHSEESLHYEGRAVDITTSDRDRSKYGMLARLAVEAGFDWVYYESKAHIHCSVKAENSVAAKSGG
In short: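 Purified Sonic Hedgehog N-terminal peptide (ShhN) probed by surface plasmon resonance with test compound in PBS containing 5% (v/v) DMSO. Sensorgrams background-subtracted against DMSO. Binding expressed as KD in µM, with off-rates compared from the binding curves.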

[4] = test system: Shh signaling; settings: cell lines, human primary keratinocytes, synthetic model of human skin; cited from earlier work

| apparent off-rate ([3]; SPR, compared with the (2S, 6R) 13-membered homolog) | SMILES | Gli repression / activity in Shh-LIGHT2 (in words) [1] | Cytotoxicity [2] | cytotoxicity (in words) [2] | % ECmax (footnote e) ([1]; taken relative to mock treatment (reporter values comparable to 6µM cyclopamine), cytotoxic compounds: highest effective non-cytotoxic concentration) | Binding / affinity for ShhN by SPR (in words) ([3]; purified ShhN, PBS buffer with 5% (v/v) DMSO) | effect on Shh signaling [4] |
| --- | --- | --- | --- | --- | --- | --- | --- |
| – | O=C(C[C@H]1C/C=C/CCCC(=O)O[C@@H](c2ccccc2)CNC1=O)NCc1ccc(Cl)cc1 [(1, S, R) (3)] | Gli suppression was ablated | none | neither compound displayed differences in cytotoxicity at any concentration | – | – | – |
| significantly longer | O=C(C[C@@H]1C/C=C/CCC(=O)O[C@H](c2ccccc2)CNC1=O)NCc1ccc(Cl)cc1 [(0, R, S) (2), robotnikinin] | strong concentration-dependent Gli repression | none | neither compound displayed differences in cytotoxicity at any concentration | 91% ^e | bound purified ShhN in a stoichiometric manner | blocks Shh signaling |
